This is a sample that favours compounds with a hit; in the whole collection about 1.5% have one here.
Jurkat NFkB inh – inhibitors of the PMA/ionomycin-induced NF-kB reporter in Jurkat cells; PMA/ionomycin-induced NF-kB luciferase reporter, luminescence; inhibition, % at 4 µM; actives 0.53% (n = 330,000); AID 435003; in the data active = inhibition above about 50%
697 NFkB inh – inhibitors of the PMA/ionomycin-induced NF-kB reporter in 697 B cells; 697 B-cell NF-kB luciferase reporter, 16 h; AID 435022; actives 0.33% (n = 330,000); inhibition, % at 4 µM; in the data active = inhibition above about 35%
NR2E3 ag-1 – activates human NR2E3 receptor; Q9Y5X4; CHO-S Gal4-NCOR/VP16-NR2E3 two-hybrid, luciferase; inhibition of corepressor binding, % at 3.98 µM; actives 0.35% (n = 360,000);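 active = inhibition above the mean of all tested compounds plus 3 SD, cut at about 70% in these data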;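 note: 0% = DMSO with NR2E3 transfected cells and 100% = cells lacking NR2E3 construct; higher means lower luciferase signal from less NR2E3 corepressor binding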
JMJD2C inh – inhibitors of human GASC-1 (JMJD2C) demethylase; inhibition, % at 2.35 µM; AID 2099; actives 0.069% (n = 330,000); GST-JMJD2C(1-420) H3K9me3 demethylation, DELFIA europium; Q9H3R0;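 active = more than half of a compound's replicate wells show inhibition beyond 50%, single wells judged on their own value; inconclusive = some, but no more than half, of replicates pass 50% inhibition; inactive = no replicate passes 50% inhibition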;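 note: signal counts dimethyl H3K9 product captured on neutravidin plate; 0% = median of DMSO wells and 100% = 0.3 times that DMSO median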
Target sequence (Q9H3R0 1-420 limits assumed): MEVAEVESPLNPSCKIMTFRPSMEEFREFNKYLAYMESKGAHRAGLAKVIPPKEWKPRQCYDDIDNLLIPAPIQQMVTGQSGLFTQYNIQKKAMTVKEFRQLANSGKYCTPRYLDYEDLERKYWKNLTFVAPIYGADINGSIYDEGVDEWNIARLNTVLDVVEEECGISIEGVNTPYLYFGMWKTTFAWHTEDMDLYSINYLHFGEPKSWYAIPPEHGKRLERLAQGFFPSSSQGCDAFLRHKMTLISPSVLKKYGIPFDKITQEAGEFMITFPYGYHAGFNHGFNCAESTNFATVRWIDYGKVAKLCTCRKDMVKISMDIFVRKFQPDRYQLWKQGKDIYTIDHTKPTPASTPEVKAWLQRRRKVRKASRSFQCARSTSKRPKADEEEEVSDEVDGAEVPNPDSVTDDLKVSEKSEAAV
NR2E3 ag-2 – NR2E3 (human) agonism. inhibition of corepressor binding, % at 4.78 µM. actives 0.12% (n = 320,000). AID 2300. GST-NR2E3/biotin-RetCOR TR-FRET, 1536-well;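 active = percent inhibition above the cutoff of mean plus 3 SD of all tested compounds, set per screening campaign, cut at about 20% in these data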;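 note: 0% = DMSO wells and 100% = biotin wells as full block of FRET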
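Test system: GST-NR2E3 and biotin-RetCOR proteins | Quantity: 1.35 nM GST-tagged NR2E3 final | Medium: Tris pH 7.5 | Also added: 7 nM biotin-RetCOR | Dosing: Compound at 4.8 µM, single dose | Timing: 5 h at 4 °C | Detection: Time-resolved FRET | Read-out basis: Percent inhibition | Benchmarks: Biotin wells as high control, 0.6% DMSO wells as low control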
GalR3 antagonist – antagonists of human GalR3 | HEK293 GalR3-CNG cAMP membrane potential fluorescence; galR3 body fused to GalR1 C-terminus | actives 0.44% (n = 360,000) | inhibition, % at 3 µM | AID 651719;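 active = inhibition above the screen-wide average plus 3 SD, cut at about 13% in these data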;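 note: forskolin and galanin both at EC90 stimulate the cells; cAMP rise reported by CNG channel membrane potential dye signal; 0% = forskolin plus galanin with DMSO and 100% = forskolin alone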
NR2E3 ag conf – NR2E3 agonism confirmed in two-hybrid assay | shares compounds with NR2E3 ag-1 | CHO-S mammalian two-hybrid NR2E3-NCOR, luciferase luminescence | inhibition, % at 3.98 µM | actives 51% (n = 2,300);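 active = average inhibition above a cutoff equal to the mean inhibition of all tested compounds plus one SD, cut at about 70% in these data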;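 note: 0% = DMSO in NR2E3 cells and 100% = DMSO in cells lacking NR2E3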
GAL4-VP16 luc – reduces GAL4-VP16 reporter signal in NR2E3 counterscreen. actives 29% (n = 2,300). CHO-S GAL4-VP16 luciferase reporter, luminescence. shares compounds with NR2E3 ag-1. inhibition, % at 3.98 µM. AID 624379;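 active = mean inhibition above a cutoff equal to the average over all tested compounds plus one standard deviation, cut at about 70% in these data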;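 note: luciferase from a UAS reporter driven by GAL4-VP16 transactivation; 0% = DMSO with VP16-transfected cells and 100% = DMSO with cells lacking VP16; higher means less reporter light so more repression of VP16 activity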
The depositor's hits bear a star; ? = inconclusive; / = no result given.

SMILES	Jurkat NFkB inh	697 NFkB inh	NR2E3 ag-1	JMJD2C inh	NR2E3 ag-2	GalR3 antagonist	NR2E3 ag conf	GAL4-VP16 luc
O=C(Nc1ccc(OC(F)(F)F)cc1)N1CCc2nc(NCc3cccc(Oc4ccccc4)c3)ncc2C1	/	/	62	/	/	-5	21	46
CCc1ccc2oc(C(=O)NCCc3ccc(S(N)(=O)=O)cc3)cc(=O)c2c1	-3	20	-3	5	4	-11	/	/
COc1ccc(S(=O)(=O)N2CCCCC2)cc1NC(=S)Nc1cccc(Cl)c1C	10	5	80*	-7	-1	4	89*	-22
COc1cc(NC(=O)COC(=O)C2CC2)c(C)cc1[N+](=O)[O-]	3	-12	-7	-1	1	-9	/	/
S=C1NCN(CC2CC2)CN1	/	/	/	/	/	-7	/	/
O=C1CCC(C(=O)N2CCCC(C(=O)c3ccc4c5c(cccc35)CC4)C2)=NN1 (configuration not stated)	6	-14	8	-3	4	-6	/	/
COc1ccc(CNC(=O)c2cccc3c(-c4cnn(C)c4)coc23)cc1OC	/	/	63	/	/	-8	41	34
Cc1nc2c(OCc3cccc(Cl)c3)cccn2c1N(C)Cc1cccs1	/	/	38	/	/	-3	/	/
CCOC(=O)c1sc(=S)n(Cc2ccccc2)c1C	3	-5	-11	5	0	2	/	/
C=C(C(=O)c1ccccc1)C(NC(C)(C)C)c1ccccc1 (configuration not stated)	/	/	92*	/	/	-5	78*	29
CN(CC(=O)Nc1ccc(Cl)c(C(F)(F)F)c1)CC(=O)NC1CCCCC1	4	0	60	2	0	/	53	37
COc1cccc(-c2cc(C(=O)Nc3cnn(Cc4ccc(F)cc4)c3)no2)c1	8	-14	-11	-2	5	-7	/	/
COc1ccc(OC)c(CNC(=O)C2CCC(=O)N(CCCN3CCCC3=O)C2)c1 (configuration not stated)	8	-10	3	7	/	-2	/	/
COc1ccc(S(=O)(=O)Nc2ccc3c(c2)C(=O)N([C@H](C)CO)C[C@H](C)[C@@H](CN(C)C(=O)NC2CCCCC2)O3)cc1	-1	-6	-15	-5	/	-5	/	/
CCOc1ccc(S(=O)(=O)Nc2cccc(N(C)S(C)(=O)=O)c2)cc1	-7	-40	49	-13	0	-5	48	54
CC1OC(CC(=O)O)CC2=C1C(=O)c1c(O)cccc1C2=O (configuration not stated)	/	/	101*	/	/	6	101*	99*
CC1=C(C(=O)N(C(C)C)C(C)C)CC(CC(=O)NC2CCCCC2)C(=O)N1Cc1ccc(F)cc1 (configuration not stated)	/	/	-7	/	/	-1	/	/
Cc1ccc(C#CC[N+]2(CC#Cc3ccc(C)cc3)CCCCC2)cc1	29	19	-5	6	2	-3	/	/
Cc1nc(-c2coc3c(CN(C)C)c(O)ccc3c2=O)cs1	10	-8	-8	-4	1	-2	/	/
Cc1cc(N2CCN(C(=O)OC(C)(C)C)C[C@H]2C)ccc1N1C[C@@H](C)O[C@@H](C)C1	/	/	/	/	/	-6	/	/
CCC(=O)Nc1ccc(C(=O)COC(=O)c2sc(C)nc2C)cc1	18	12	6	/	/	-1	/	/
COc1cccc(NC(=O)C2CCN(S(=O)(=O)c3ccc(N4CCCC4=O)cc3)CC2)c1	/	/	9	/	/	-6	/	/
COc1ccc(S(=O)(=O)N2CCCCC2)cc1NC(=S)Nc1ccccc1	0	15	91*	2	-3	-8	86*	-12
CCOc1ccc(OCCC(=O)Nc2ccc(F)cc2C)cc1	3	1	50	41	2	-4	15	-25
Cc1cc(C(=O)OCc2nnc(-c3ccccc3)o2)c(C)n1-c1ccccc1	3	-2	68	41	-7	-9	58	65
SMILES	Jurkat NFkB inh	697 NFkB inh	NR2E3 ag-1	JMJD2C inh	NR2E3 ag-2	GalR3 antagonist	NR2E3 ag conf	GAL4-VP16 luc
Cc1ccc2nc(-c3ccccc3O)c(Nc3ccc4c(c3)OCCO4)n2c1	26	-69	-4	132	-2	-4	/	/
CC1CCC(NS(=O)(=O)c2ccc(N3CCCC3=O)cc2)CC1 (configuration not stated)	17	1	53	-15	1	-2	31	32
CCC(=O)NC(c1ccc(C)cc1)c1cc([N+](=O)[O-])c2cccnc2c1O (configuration not stated)	/	/	24	15	1	0	/	/
O=C(NCc1c(F)cccc1F)c1cc(COc2c(F)cccc2F)on1	-10	-5	89*	-4	3	-7	-28	-49
COc1ccc(C(=O)Nc2ccc(N3CCOCC3)cc2)cc1S(=O)(=O)N1CCOCC1	0	19	-10	/	/	-2	/	/
COC(=O)c1c(C)oc2ccc(N(C(=O)c3ccncc3)S(=O)(=O)c3ccc4ccccc4c3)cc12	-5	-29	89*	-26	-5	-12	97*	87*
CCCCc1ccc(S(=O)(=O)NCCc2ccncc2)cc1	25	-30	70	-7	1	-4	73*	65
Cc1[nH]nc(S(=O)CC(=O)O)c1[N+](=O)[O-] (configuration not stated)	1	7	59	-3	4	0	1	-7
CCc1ccc(S(=O)(=O)Nc2cc3c(cc2C)n(C)c(=O)n3C)cc1	45	-37	98*	-49	1	-5	83*	69
COc1cccc(CN2C(=O)C(C)N(C(=O)c3ccccc3)c3ccccc32)c1 (configuration not stated)	9	-14	24	-2	2	-11	/	/
COc1ccc(NC(=O)C2Cc3c(-c4ccncc4)ccnc3O2)cc1OC (configuration not stated)	/	/	-6	/	/	-7	/	/
O=C1c2ccccc2C(=O)c2[nH]c(=O)[nH]c21	2	4	68	0	-4	-11	75*	32
CCOc1ccc(NS(=O)(=O)c2ccc(C(=O)N3CCCCC3)cc2)cc1	6	-9	58	0	0	-3	40	54
COc1ccc(C=C2SC(=S)N(CCCC(=O)Nc3ccc(C(=O)O)c(O)c3)C2=O)cc1OC	/	/	-11	/	/	-5	/	/
